The test system of test [1] is Cavia porcellus. Nature of the test: Compound was evaluated in vivo for the percent inhibition of Ovalbumin-induced (OA) bronchospasm in guinea pig at dose of 100 mg/kg id. Type of test: functional. Conditions: route intraduodenal. The method, boiled down:
(§1)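 Male Hartley guinea pigs (350-600 g) were sensitized with ovalbumin (5 mg ip plus 5 mg sc) and used 3-5 weeks later. They were anesthetized with pentobarbital, ventilated, and given indomethacin (10 mg/kg iv, 9 min before challenge) and chlorpheniramine (1.0 mg/kg iv, 1 min later). Drug was given id (or as noted) 10 min before 1% aerosolized ovalbumin; controls received saline. Overflow volume at 1, 3 and 5 min was taken as % of maximal bronchoconstriction and converted to % inhibition.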

Test [2] can be described thus: In vivo inhibition of LTD4-induced bronchospasm in guinea pig at dose of 50 mg/kg. Particulars: Cavia porcellus.
For test [3], the target named is T1, Polyunsaturated fatty acid 5-lipoxygenase (Rattus norvegicus) (UniProt P12527).
T1 sequence (whole entry): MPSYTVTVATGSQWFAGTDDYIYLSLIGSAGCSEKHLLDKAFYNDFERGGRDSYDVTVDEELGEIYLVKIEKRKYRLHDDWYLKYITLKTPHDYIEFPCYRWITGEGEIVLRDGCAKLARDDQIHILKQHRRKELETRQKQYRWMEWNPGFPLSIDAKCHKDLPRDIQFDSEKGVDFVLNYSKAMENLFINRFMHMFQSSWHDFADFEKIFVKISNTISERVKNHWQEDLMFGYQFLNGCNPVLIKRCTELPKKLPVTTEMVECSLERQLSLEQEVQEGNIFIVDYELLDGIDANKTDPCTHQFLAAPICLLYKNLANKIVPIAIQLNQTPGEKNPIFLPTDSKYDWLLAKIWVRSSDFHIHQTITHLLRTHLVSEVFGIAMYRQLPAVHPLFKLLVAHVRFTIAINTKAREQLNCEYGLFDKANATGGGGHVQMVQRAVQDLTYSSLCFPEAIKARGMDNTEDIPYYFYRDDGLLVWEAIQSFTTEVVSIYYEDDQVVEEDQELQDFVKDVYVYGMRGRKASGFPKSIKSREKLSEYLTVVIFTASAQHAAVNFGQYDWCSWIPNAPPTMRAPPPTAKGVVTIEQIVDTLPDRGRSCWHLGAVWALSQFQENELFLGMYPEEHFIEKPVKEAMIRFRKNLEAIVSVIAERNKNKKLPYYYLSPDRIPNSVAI
Nature of the test: In vitro inhibition of rat polymorphonuclear leukocyte (PMN) 5-Lipoxygenase at 100 uM.

In test [4] the target is Cyclooxygenase (Rattus norvegicus) (UniProt P35355+Q63921). Nature of the test: In vitro inhibition of rat polymorphonuclear leukocyte (PMN) Prostaglandin G/H synthase at 100 uM.
Test [5] deals with Cavia porcellus. Nature of the test: Compound was evaluated in vivo for the percent inhibition of LTD4-induced bronchospasm in guinea pig at dose of 10 mg/kg iv. Type of test: functional. The gist of the method:
(§2)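 Male guinea pigs (350-600 g) were anesthetized with pentobarbital sodium (50 mg/kg ip), cannulated and artificially ventilated, and spontaneous respiration arrested with pentobarbital (15 mg/kg iv). Indomethacin (10 mg/kg iv) was given 9 min before challenge. Drug was given id (or as noted) 10 min before iv LTD4 (0.3-1 μg/kg); controls received saline. Overflow volume at 1, 3 and 5 min was taken as % of maximal bronchoconstriction and converted to % inhibition versus control.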

Test [6] concerns the target T2, Polyunsaturated fatty acid 5-lipoxygenase (Rattus norvegicus, UniProt P12527).
T2 sequence (P12527 whole entry): T1 sequence (whole entry)
Nature of the test: Inhibition of rat polymorphonuclear leukocyte (PMN) 5-Lipoxygenase in vitro. The method, boiled down:
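Peritoneal PMNs came from female Wistar rats 24 h after ip 6% glycogen. Cells at 2×10^7/mL in HBSS with Ca2+/Mg2+ and 10 mM L-cysteine were preincubated with drug or vehicle for 10 min at 37 °C. The reaction was stopped with ice-cold water and acidified to pH 3.5, and LO and CO products were ether-extracted. IC50 per metabolite came from nonlinear regression.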

The test system of test [7] is Cavia porcellus. Nature of the test: Compound was evaluated in vivo for the percent inhibition of Ovalbumin-induced (OA) bronchospasm in guinea pig at dose of 10 mg/kg iv. Format: functional. The method, boiled down: as §1
The species entered for test [8] is Cavia porcellus. Nature of the test: Compound was evaluated for its effect on LTD4-induced contraction of guinea pig trachea. percentage of maximal response of tissue to carbachol. Format: functional. The gist of the method: (§3)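 Isolated guinea pig tracheal spiral strips were contracted with LTC4 or LTD4, with antagonist at 3×10^-6 M versus untreated control. Responses are expressed as percentage of the tissue's maximal response to carbachol (1 mM). Potency is given as -log of the agonist concentration (M) giving a half-maximal response. pKB = -log([B]/(dose ratio - 1)), where dose ratio = treated ED50 ÷ control ED50. Control vs treated compared by unpaired Student's t test.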

The species named for test [9] is Cavia porcellus. Nature of the test: Compound was evaluated for its effect on LTD4-induced contraction of guinea pig trachea. Format: functional. The method, boiled down:
as §3

For test [10], the species on record is Cavia porcellus. Nature of the test: Compound was evaluated for its effect on LTC4-induced contraction of guinea pig trachea. Format: functional. The gist of the method: as §3
For test [11], the species on record is Cavia porcellus. Nature of the test: Compound was evaluated for its effect on LTC4-induced contraction of guinea pig trachea. percentage of maximal response of tissue to carbachol. Type of test: functional. The method, boiled down:
as §3

In test [12] the test system is Cavia porcellus. Nature of the test: Compound was evaluated in vivo for the percent inhibition of LTD4-induced bronchospasm in guinea pig at dose of 50 mg/kg id. Type of test: functional. Particulars: route intraduodenal. The gist of the method: as §2

Each structure is given as a SMILES string. A value given as a limit tells only on which side of the number the result lay.

Cyclooxygenase (Rattus norvegicus), sequence (P35355 whole entry, looked up): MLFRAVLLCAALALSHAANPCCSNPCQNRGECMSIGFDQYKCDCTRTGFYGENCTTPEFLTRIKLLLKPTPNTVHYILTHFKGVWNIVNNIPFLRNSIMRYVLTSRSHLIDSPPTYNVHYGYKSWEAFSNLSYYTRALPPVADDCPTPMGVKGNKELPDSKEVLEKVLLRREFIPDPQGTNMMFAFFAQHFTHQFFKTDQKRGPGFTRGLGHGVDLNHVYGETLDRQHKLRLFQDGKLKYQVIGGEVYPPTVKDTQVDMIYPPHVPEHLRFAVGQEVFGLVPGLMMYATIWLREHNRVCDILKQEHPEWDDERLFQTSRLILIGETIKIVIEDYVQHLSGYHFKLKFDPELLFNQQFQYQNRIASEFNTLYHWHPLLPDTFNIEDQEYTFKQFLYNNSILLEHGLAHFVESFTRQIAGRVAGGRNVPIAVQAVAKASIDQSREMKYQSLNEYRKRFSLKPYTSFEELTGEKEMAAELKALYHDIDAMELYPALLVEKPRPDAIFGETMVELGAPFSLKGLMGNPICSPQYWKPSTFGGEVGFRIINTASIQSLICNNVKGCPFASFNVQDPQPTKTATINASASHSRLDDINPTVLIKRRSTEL
Cyclooxygenase (Rattus norvegicus), sequence (Q63921 whole entry, looked up): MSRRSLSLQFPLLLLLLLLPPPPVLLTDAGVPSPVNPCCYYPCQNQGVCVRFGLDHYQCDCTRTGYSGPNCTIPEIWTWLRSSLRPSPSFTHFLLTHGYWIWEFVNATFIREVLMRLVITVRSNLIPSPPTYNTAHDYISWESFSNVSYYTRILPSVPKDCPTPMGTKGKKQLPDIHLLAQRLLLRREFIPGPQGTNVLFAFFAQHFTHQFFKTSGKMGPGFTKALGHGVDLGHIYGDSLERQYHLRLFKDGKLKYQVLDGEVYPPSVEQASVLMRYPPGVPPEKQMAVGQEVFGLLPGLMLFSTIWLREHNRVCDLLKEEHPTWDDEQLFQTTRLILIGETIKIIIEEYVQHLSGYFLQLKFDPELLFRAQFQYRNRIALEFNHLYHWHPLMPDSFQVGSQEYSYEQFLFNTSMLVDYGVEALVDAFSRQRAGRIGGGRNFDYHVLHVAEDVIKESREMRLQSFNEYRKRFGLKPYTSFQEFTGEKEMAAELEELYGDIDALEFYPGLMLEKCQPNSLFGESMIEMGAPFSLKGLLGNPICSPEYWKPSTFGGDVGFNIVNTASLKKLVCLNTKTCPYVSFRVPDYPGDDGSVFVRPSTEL

Take `COC(=O)CCC(=O)Nc1ccccc1OCc1ccc2ccccc2n1`: in [1], testing at 100 mg/kg gave an inhibition in vivo of 9%. Moreover, the inhibition in test [2] is -6%; in test [3], less than 50%.

On to `COC(=O)CCC(=O)Nc1cccc(OCc2ccc3ccccc3c2)c1`, for which the inhibition in test [4] is less than 50%. In addition, the inhibition in vivo at 10 mg/kg in test [5] was determined as 54%; in test [7], 10%. In [6], this compound yielded an IC50 of 3.2 µM.

As for `CCCc1c(OCCCCc2nnn[nH]2)ccc(C(C)=O)c1O` [TOMELUKAST], the values for the Max contractility in [8] and in test [11] were 57% and 73%, respectively. The “-Log ED50” value turned out to be 7.49 in test [9] and 7.47 in test [10]. In addition, the results for the pKB in [9] and in test [10] were 5.63 and 5.74, respectively.

`COC(=O)CCC(=O)Nc1ccc(NC(=O)CCC(=O)OC)c(OCc2ccc3ccccc3n2)c1` gave an inhibition in vivo at 50 mg/kg in [12] of 18%. The inhibition in test [3] is less than 50%.

For the origin of these results see ChEMBL document CHEMBL1123502, “Synthesis of [[(naphthalenylmethoxy)- and [[(quinolinylmethoxy)phenyl]amino]oxoalkanoic acid esters. A novel series of leukotriene D4 antagonists and 5-lipoxygenase inhibitors” (J Med Chem, 1986).
